Converted amounts (≈) assume the structure as drawn.
Key:
[1] = test system: CCRF-CEM; test: Antiproliferative activity against human CCRF-CEM cells assessed as cell viability at 50 uM after 72 hrs by MTT assay; format: functional; conditions: read-out: Activity
In short: (§1)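 MTT viability assay in CCRF-CEM and MCF-7 cells after 72 h exposure at 25, 50, 100 and 200 µM. Results are relative to control cells without inhibitor in 0.5% DMSO. Done in triplicate; values are means ± SD of three independent experiments.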

[2] = test system: CCRF-CEM; test: Antiproliferative activity against human CCRF-CEM cells assessed as cell viability at 100 uM after 72 hrs by MTT assay; format: functional; conditions: read-out: Activity; in short: as §1
[3] = test system: CCRF-CEM; test: Antiproliferative activity against human CCRF-CEM cells assessed as cell viability at 200 uM after 72 hrs by MTT assay; format: functional; conditions: read-out: Activity; in short: as §1
[4] = test system: MCF7; test: Antiproliferative activity against human MCF7 cells assessed as cell viability at 50 uM after 72 hrs by MTT assay; format: functional; conditions: MCF7, 72 h, read-out: Activity; in short: as §1
[5] = test system: MCF7; test: Antiproliferative activity against human MCF7 cells assessed as cell viability at 100 uM after 72 hrs by MTT assay; format: functional; conditions: MCF7, 72 h, read-out: Activity; in short: as §1
[6] = test system: MCF7; test: Antiproliferative activity against human MCF7 cells after 72 hrs by MTT assay; format: functional, cell-based; conditions: MCF7, 72 h
In short: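 EC50 was derived from a repeat 72 h MTT assay in CCRF-CEM or MCF-7 cells. It is the concentration killing 50% of tumour cells compared with control cells incubated without inhibitor in 0.5% DMSO.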

[7] = test system: Candida albicans; test: Growth inhibition of Candida albicans ATCC 90028 at 16 ug/ml incubated for 18 hrs at 35 degC by broth microdilution method relative to control; format: functional; conditions: ATCC 90028, 18 h, read-out: GI
[8] = test system: Candida albicans; test: Growth inhibition of Candida albicans ATCC 90028 at 16 ug/ml incubated for 48 hrs at 35 degC by broth microdilution method relative to control; format: functional; conditions: ATCC 90028, 48 h, read-out: GI
[9] = test system: Candida albicans; test: Growth inhibition of Candida albicans ATCC 90028 at 8 ug/ml incubated for 18 hrs at 35 degC by broth microdilution method relative to control; format: functional; conditions: ATCC 90028, 18 h, read-out: GI
[10] = test system: Candida albicans; test: Growth inhibition of Candida albicans ATCC 90028 at 8 ug/ml incubated for 48 hrs at 35 degC by broth microdilution method relative to control; format: functional; conditions: ATCC 90028, 48 h, read-out: GI
[11] = test system: Candida albicans; test: Growth inhibition of Candida albicans ATCC 90028 at 4 ug/ml incubated for 18 hrs at 35 degC by broth microdilution method relative to control; format: functional; conditions: ATCC 90028, 18 h, read-out: GI
[12] = test system: Candida albicans; test: Growth inhibition of Candida albicans ATCC 90028 at 8 ug/ml incubated for 4 hrs at 35 degC by broth microdilution method relative to control; format: functional; conditions: ATCC 90028, 4 h, read-out: GI
[13] = test system: Candida albicans; test: Growth inhibition of Candida albicans ATCC 90028 at 2 ug/ml incubated for 18 hrs at 35 degC by broth microdilution method relative to control; format: functional; conditions: ATCC 90028, 18 h, read-out: GI
[14] = test system: Candida albicans; test: Growth inhibition of Candida albicans ATCC 90028 at 2 ug/ml incubated for 4 hrs at 35 degC by broth microdilution method relative to control; format: functional; conditions: ATCC 90028, 4 h, read-out: GI
[15] = test system: Candida albicans; test: Growth inhibition of Candida albicans ATCC 90028 at 1 ug/ml incubated for 18 hrs at 35 degC by broth microdilution method relative to control; format: functional; conditions: ATCC 90028, 18 h, read-out: GI
[16] = test system: Candida albicans; test: Growth inhibition of Candida albicans ATCC 90028 at 1 ug/ml incubated for 4 hrs at 35 degC by broth microdilution method relative to control; format: functional; conditions: ATCC 90028, 4 h, read-out: GI
[17] = test system: Candida albicans; test: Growth inhibition of Candida albicans ATCC 90028 at 0.5 ug/ml incubated for 18 hrs at 35 degC by broth microdilution method relative to control; format: functional; conditions: ATCC 90028, 18 h, read-out: GI
[18] = test system: Candida albicans; test: Growth inhibition of Candida albicans ATCC 90028 at 0.5 ug/ml incubated for 4 hrs at 35 degC by broth microdilution method relative to control; format: functional; conditions: ATCC 90028, 4 h, read-out: GI
[19] = test system: Candida albicans; test: Growth inhibition of Candida albicans ATCC 90028 at 0.25 ug/ml incubated for 18 hrs at 35 degC by broth microdilution method relative to control; format: functional; conditions: ATCC 90028, 18 h, read-out: GI
[20] = test system: Candida albicans; test: Growth inhibition of Candida albicans ATCC 90028 at 0.25 ug/ml incubated for 4 hrs at 35 degC by broth microdilution method relative to control; format: functional; conditions: ATCC 90028, 4 h, read-out: GI
[21] = test system: Candida albicans; test: Growth inhibition of Candida albicans ATCC 90028 at 0.125 ug/ml incubated for 18 hrs at 35 degC by broth microdilution method relative to control; format: functional; conditions: ATCC 90028, 18 h, read-out: GI
[22] = test system: Candida albicans; test: Growth inhibition of Candida albicans ATCC 90028 at 0.125 ug/ml incubated for 4 hrs at 35 degC by broth microdilution method relative to control; format: functional; conditions: ATCC 90028, 4 h, read-out: GI
[23] = test system: Candida albicans; test: Growth inhibition of Candida albicans ATCC 90028 at 0.0313 ug/ml incubated for 18 hrs at 35 degC by broth microdilution method relative to control; format: functional; conditions: ATCC 90028, 18 h, read-out: GI
[24] = test system: Candida albicans; test: Growth inhibition of Candida albicans ATCC 90028 at 4 uM incubated for 48 hrs at 35 degC by broth microdilution method relative to control; format: functional; conditions: ATCC 90028, 48 h
[25] = test system: Candida albicans; test: Fungicidal activity against Candida albicans ATCC 90028 assessed as log reduction in cell viability at 16 ug/ml after 48 hrs at 35 degC; format: functional
In short: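 MFC assay on C. albicans ATCC 90028 following M27-A3, at the molar equivalent of 16 µg/mL. CFU of treated cells were compared with CFU of the untreated inoculum. Activity is given as lg R = lg CFU/mL control − lg CFU/mL treated, and lg R ≥3 was defined as fungicidal. Values are means of two independent experiments.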

[26] = test system: Candida albicans; test: Fungicidal activity against Candida albicans ATCC 90028 assessed as drug level causing 3 fold reduction in bacterial count after 48 hrs at 35 degC; format: functional; conditions: ATCC 90028, 48 h
[27] = test system: Candida albicans; test: Antifungal activity against Candida albicans ATCC 90028 assessed as reduction in cell viability at 1022.5 to 0.06 uM after 48 hrs in presence of ergosterol by XTT assay; format: functional; conditions: ATCC 90028, 48 h
[28] = Toxicity in Galleria mellonella larvae infected with Candida albicans ATCC 90028 infected with 31 uM compound pre-treated cell suspensions assessed as survival incubated in dark for 144 hrs at 30 degC and measured every 24 hrs; format: organism-based; conditions: in vivo
[29] = Toxicity in Galleria mellonella larvae infected with Candida albicans ATCC 90028 infected with 20 uM compound pre-treated cell suspensions assessed as survival incubated in dark for 144 hrs at 30 degC and measured every 24 hrs; format: organism-based; conditions: in vivo
[30] = test system: Vero; test: Cytotoxicity in African green monkey Vero cells up to 64 ug/ml incubated for 3 to 18 hrs by XTT assay; format: cell-based; conditions: chlorocebus sabaeus
[31] = test system: Vero; test: Cytotoxicity in African green monkey Vero cells at 256 ug/ml incubated for 3 to 18 hrs by XTT assay; format: cell-based; conditions: chlorocebus sabaeus
[32] = test system: Candida albicans; test: Inhibition of cell adhesion of Candida albicans ATCC 90028 to African green monkey Vero cells at 2 ug/ml relative to untreated control; format: functional; conditions: ATCC 90028, Vero
[33] = test system: Candida albicans; test: Inhibition of cell adhesion of Candida albicans ATCC 90028 to African green monkey Vero cells at 16 ug/ml relative to untreated control; format: functional; conditions: ATCC 90028, Vero
[34] = test system: Candida albicans; test: Inhibition of biofilm formation of Candida albicans ATCC 90028 after 48 hrs by XTT assay; format: functional, organism-based; conditions: ATCC 90028, 48 h

**Q.** Which results are given for `CC(Cn1cnc2c1c(=O)n(C)c(=O)n2C)OCc1cn(CCCn2nc3c(Br)c(Br)c(Br)c(Br)c3n2)nn1` (stereo not drawn)?
**A.** viability at 50 µM [1]: 0%; viability at 100 µM [2]: 0%; viability at 200 µM [3]: 0%; viability at 50 µM [4]: 59.8%; viability at 100 µM [5]: 59.1%; EC50 [6]: 80 µM; inhibition of growth at 16 µg/mL [7]: 100%; inhibition of growth at 16 µg/mL [8]: 100%; inhibition of growth at 8 µg/mL [9]: 100%; inhibition of growth at 8 µg/mL [10]: 99.9%; inhibition of growth at 4 µg/mL [11]: 100%; inhibition of growth at 8 µg/mL [12]: 99.1%; inhibition of growth at 2 µg/mL [13]: 99.9%; inhibition of growth at 2 µg/mL [14]: 99.1%; inhibition of growth at 1 µg/mL [15]: 99.4%; inhibition of growth at 1 µg/mL [16]: 99.1%; inhibition of growth at 0.5 µg/mL [17]: 99.2%; inhibition of growth at 0.5 µg/mL [18]: 99.1%; inhibition of growth at 0.25 µg/mL [19]: 99.4%; inhibition of growth at 0.25 µg/mL [20]: 99.1%; inhibition of growth at 0.125 µg/mL [21]: 99.1%; inhibition of growth at 0.125 µg/mL [22]: 99%; inhibition of growth at 0.0313 µg/mL [23]: 99.1%; MIC [24]: 10 µM (≈ 7.94 µg/mL); log(activity) [25]: 8; MFC [26]: 5 µM (≈ 3.97 µg/mL); MIC [27]: 8 µM; survival at 24 h, 31 µM [28]: 90 to 100%; survival at 24 h, 20 µM [29]: 90 to 100%; Activity [30]: Non-Toxic; Activity [31]: Toxic; inhibition at 2 µg/mL [32]: 89%; inhibition at 16 µg/mL [33]: 100%; IC50 [34]: 20 µM

**Q.** What does the source list for `CC(CN1c2ccccc2Sc2ccccc21)OC(=O)OC(C)Cn1cnc2c1c(=O)n(C)c(=O)n2C` (stereo not drawn)?
**A.** viability at 50 µM [1]: 7.9%; viability at 100 µM [2]: 0%; viability at 200 µM [3]: 0%; viability at 50 µM [4]: 38.3%; viability at 100 µM [5]: 27.1%; EC50 [6]: 80 µM; inhibition of growth at 16 µg/mL [7]: 100%; inhibition of growth at 16 µg/mL [8]: 100%; inhibition of growth at 8 µg/mL [9]: 100%; inhibition of growth at 8 µg/mL [10]: 100%; inhibition of growth at 4 µg/mL [11]: 100%; inhibition of growth at 8 µg/mL [12]: 100%; inhibition of growth at 2 µg/mL [13]: 100%; inhibition of growth at 2 µg/mL [14]: 99.5%; inhibition of growth at 1 µg/mL [15]: 100%; inhibition of growth at 1 µg/mL [16]: 99.5%; inhibition of growth at 0.5 µg/mL [17]: 99.9%; inhibition of growth at 0.5 µg/mL [18]: 99.1%; inhibition of growth at 0.25 µg/mL [19]: 99.9%; inhibition of growth at 0.25 µg/mL [20]: 99%; inhibition of growth at 0.125 µg/mL [21]: 99.9%; inhibition of growth at 0.125 µg/mL [22]: 99.1%; inhibition of growth at 0.0313 µg/mL [23]: 99.6%; MIC [24]: 4 µM (≈ 2.09 µg/mL); log(activity) [25]: 8; MFC [26]: 15 µM (≈ 7.82 µg/mL); MIC [27]: 38 µM; survival at 24 h, 31 µM [28]: 90 to 100%; survival at 24 h, 20 µM [29]: 90 to 100%; Activity [30]: Non-Toxic; Activity [31]: Toxic; inhibition at 2 µg/mL [32]: 89%; inhibition at 16 µg/mL [33]: 100%; IC50 [34]: 248 µM
